Measured values: article PMC2856757 (Journal of structural biology, 2010)

Assays:
Assay type in all cases: physicochemical
[1] = Circular dichroism spectra; conditions: 5°C; for [θ]222 Benign (mean residue ellipticity at 222 nm): CD, peptide 211μm to 265μm (0.2 mg/ml), 1 mm cell, average of 6 scans; for [θ]222 Benign (mean residue ellipticity at 222 nm) / [θ]222/[θ]208 Benign: benign buffer (100mM KCl, 50mM PO4, pH 7); for [θ]222/[θ]208 50% TFE / [θ]222/[θ]208 Benign: ratio of mean residue ellipticity at 222 nm and 208 nm; for [θ]222/[θ]208 50% TFE: 50/50 benign buffer/TFE (v/v)
Procedure, shortened: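 Disulfide-bridged peptides (N-acetylated, C-amidated, N-terminal Cys-Gly-Gly, air-oxidised overnight at 4°C in 100mM ammonium bicarbonate pH 8.3). Stocks of 2mg/mL in benign buffer are diluted to 0.2 mg/ml in benign buffer or buffer with 50% TFE. Concentration is by amino acid analysis. Scans run 190–255 nm in 0.5 nm steps at 50 nm per minute. Ellipticity is converted to molar ellipticity using mean residue weight, path length and concentration.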

[2] = Thermal denaturation by circular dichroism spectroscopy at 222 nm; conditions: CD at 222 nm, benign buffer (100mM KCl, 50mM PO4, pH 7), 5°C to 90°C in 0.5°C increments, 60°C/hour, from plot of fraction folded versus temperature
Procedure, shortened: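 Disulfide-bridged two-stranded peptides (air-oxidised overnight at 4°C in 100mM ammonium bicarbonate, pH 8.3) diluted to 0.2 mg/ml in 100mM KCl, 50mM PO4, pH 7 (1 mm cell). Concentration by amino acid analysis. Ellipticity at 222 nm scanned 5°C to 90°C, 0.5°C steps, 60°C/hour. Fraction folded from observed, fully folded and fully unfolded ellipticities. Tm is the 50%-unfolded temperature; ΔTm is taken versus native peptide.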

[3] = RP-HPLC temperature profiling of peptide self-association; conditions: Gemini C18, 100mM NaClO4, 10mM NH4H2PO4, pH 7, 2%B per minute, 5°C - 80°C in 3°C increments, peptide 1.7mg/ml, retention times normalized to 5°C minus random coil control peptide
Procedure, shortened: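 Gradient is 0-100%B over 50 minutes; eluent B is 50/50 H2O/CH3CN with the same salts. Retention time at each temperature minus that at 5°C gives the normalised value. Association parameter = peptide normalised value minus control normalised value; the maximum is reported.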

[4] = listed as R101A/L110A/K112A/K118A

Substance | [θ]222 Benign (mean residue ellipticity at 222 nm) [1] | [θ]222/[θ]208 50% TFE [1] | [θ]222/[θ]208 Benign [1] | [θ]222/[θ]208 Benign ([1]; listed as native peptide) | Tm (temperature at which 50% of the peptide is unfolded) [2] | PA,Max (maximum association parameter, self-association) [3] | Tm (temperature at which 50% of the peptide is unfolded) [2, 4] | PA,Max (maximum association parameter, self-association) [3, 4]
Native: native tropomyosin 85-119 coiled-coil sequence with N-terminal Cys-Gly-Gly linker, N-acetylated, C-amidated, disulfide-bridged (Ac-CGGVASLNRRIQLVEEELDRAQERLATALQKLEEAEKA-NH2; also: disulfide-bridged two-stranded dimer (linker Cys); UniProt P09493 85-119, looked up, fragment) | -36,213 deg cm^2 dmol^-1 | 0.96 deg cm^2 dmol^-1 | 1.08 deg cm^2 dmol^-1 | greater than 1 deg cm^2 dmol^-1 | 52.9 °C | 3.4 | – | –
TM2: TM85-119 analog with K118A substitution (VASLNRRIQLVEEELDRAQERLATALQKLEEAEAA; not fully specified; Cys-Gly-Gly linker; UniProt P09493 85-119, looked up, variant K118A) | -30,548 deg cm^2 dmol^-1 | 0.97 deg cm^2 dmol^-1 | 1.08 deg cm^2 dmol^-1 | – | 48.7 °C | 2.7 | – | –
TM3: TM85-119 analog with K112A/K118A substitutions (VASLNRRIQLVEEELDRAQERLATALQALEEAEAA; not fully specified; Cys-Gly-Gly linker; UniProt P09493 85-119, looked up, variant K112A K118A) | -29,457 deg cm^2 dmol^-1 | 0.97 deg cm^2 dmol^-1 | 1.08 deg cm^2 dmol^-1 | – | 45.3 °C | 2.4 | – | –
TM4: TM85-119 analog with R101A substitution (VASLNRRIQLVEEELDAAQERLATALQKLEEAEKA; not fully specified; Cys-Gly-Gly linker; UniProt P09493 85-119, looked up, variant R101A) | -34,390 deg cm^2 dmol^-1 | 0.96 deg cm^2 dmol^-1 | 1.08 deg cm^2 dmol^-1 | – | 46.0 °C | 1.8 | – | –
TM7: TM85-119 analog with R101A/L110A/K112A/K118A substitutions (VASLNRRIQLVEEELDAAQERLATAAQALEEAEAA; not fully specified; Cys-Gly-Gly linker; UniProt P09493 85-119, looked up, variant R101A L110A K112A K118A) | -9,578 deg cm^2 dmol^-1 | 0.97 deg cm^2 dmol^-1 | 0.86 deg cm^2 dmol^-1 | – | <5 °C | 0 | less than 5 °C | zero
